From publication PMC7368294 (Proceedings of the National Academy of Sciences of the …, 2020) come the findings set out here.

The target of test [1] is T1, Dα1/Dβ1 nAChR (Drosophila melanogaster, UniProt P04755+P09478).
T1 sequence (P09478 22-567): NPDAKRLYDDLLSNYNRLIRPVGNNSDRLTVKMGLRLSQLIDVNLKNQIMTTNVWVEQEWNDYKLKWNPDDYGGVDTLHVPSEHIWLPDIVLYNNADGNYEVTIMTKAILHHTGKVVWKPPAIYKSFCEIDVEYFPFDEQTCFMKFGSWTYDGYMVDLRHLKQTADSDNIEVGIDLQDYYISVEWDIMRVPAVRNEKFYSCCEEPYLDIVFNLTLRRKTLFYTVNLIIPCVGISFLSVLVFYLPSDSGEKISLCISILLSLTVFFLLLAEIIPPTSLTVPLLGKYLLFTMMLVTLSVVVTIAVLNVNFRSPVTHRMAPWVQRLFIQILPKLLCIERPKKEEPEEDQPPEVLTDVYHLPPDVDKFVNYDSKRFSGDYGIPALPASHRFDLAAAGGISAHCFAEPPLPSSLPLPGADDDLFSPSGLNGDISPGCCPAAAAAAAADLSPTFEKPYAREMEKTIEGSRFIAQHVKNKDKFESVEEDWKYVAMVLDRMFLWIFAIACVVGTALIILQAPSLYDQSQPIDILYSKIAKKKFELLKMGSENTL
T1 sequence (P04755 25-521): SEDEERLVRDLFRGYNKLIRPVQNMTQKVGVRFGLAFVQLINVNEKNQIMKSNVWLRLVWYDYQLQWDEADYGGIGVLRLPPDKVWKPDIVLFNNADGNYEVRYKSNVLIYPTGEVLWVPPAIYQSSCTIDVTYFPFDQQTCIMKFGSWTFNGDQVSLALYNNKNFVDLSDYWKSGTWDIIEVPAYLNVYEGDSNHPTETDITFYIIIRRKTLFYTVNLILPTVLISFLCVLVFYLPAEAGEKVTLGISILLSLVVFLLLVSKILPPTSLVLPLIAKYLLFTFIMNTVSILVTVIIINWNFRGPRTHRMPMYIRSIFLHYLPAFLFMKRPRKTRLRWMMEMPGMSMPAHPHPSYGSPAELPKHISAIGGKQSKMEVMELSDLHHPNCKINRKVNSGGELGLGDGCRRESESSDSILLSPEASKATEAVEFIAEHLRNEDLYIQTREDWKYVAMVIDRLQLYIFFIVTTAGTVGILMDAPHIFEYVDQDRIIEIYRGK
The test is described as follows: two-electrode voltage clamp of Xenopus oocytes, agonist concentration-response. The format is cell-based. The method in brief: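 Oocytes were collagenase-defolliculated, injected with subunit and cofactor cRNAs (100 ng⋅μL−1 each) and kept 3–7 d at 16 °C. Cells were clamped at −100 mV and perfused with saline containing 0.5 μM atropine. Agonists were applied 5 s at 3-min intervals after stable 100 μM ACh responses. Peak currents were normalized to 100 μM ACh and Hill-fitted. n = 5, ≥2 frogs; DMSO <0.1%.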
(In general: Two-electrode voltage clamp holds a large cell at a set potential and records current.)

Test [2] addresses T2, Dα1/Dβ1/Dβ2 nAChR (Drosophila melanogaster, UniProt P04755+P09478+P25162).
T2 sequence (P09478 22-567): T1 sequence (P09478 22-567)
T2 sequence (P04755 25-521): T1 sequence (P04755 25-521)
T2 sequence (P25162 19-519): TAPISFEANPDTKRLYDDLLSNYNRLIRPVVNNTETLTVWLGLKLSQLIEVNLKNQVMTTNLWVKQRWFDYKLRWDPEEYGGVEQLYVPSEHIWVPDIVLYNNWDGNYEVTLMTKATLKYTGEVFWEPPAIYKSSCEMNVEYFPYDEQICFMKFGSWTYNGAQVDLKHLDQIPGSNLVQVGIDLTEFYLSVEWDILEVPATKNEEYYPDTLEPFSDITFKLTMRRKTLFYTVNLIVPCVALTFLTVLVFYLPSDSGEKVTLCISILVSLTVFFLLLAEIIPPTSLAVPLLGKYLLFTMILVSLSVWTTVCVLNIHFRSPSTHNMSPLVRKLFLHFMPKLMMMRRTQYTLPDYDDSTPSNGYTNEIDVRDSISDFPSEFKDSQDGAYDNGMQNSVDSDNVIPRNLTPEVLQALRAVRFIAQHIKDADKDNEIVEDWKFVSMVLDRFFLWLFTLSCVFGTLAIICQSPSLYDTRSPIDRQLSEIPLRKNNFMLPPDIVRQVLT
Briefly: cell-based. More on the design: species or system Xenopus laevis oocytes.

Test [3] concerns the target T3, Dα1/Dα2/Dβ1/Dβ2 nAChR (Drosophila melanogaster, UniProt P04755+P09478+P17644+P25162). Briefly: cell-based. More on the design: species or system Xenopus laevis oocytes.
In test [4] the target is T4, Dα1/Dα2/Dβ1 nAChR (Drosophila melanogaster, UniProt P04755+P09478+P17644).
T4 sequence (P09478 22-567): T1 sequence (P09478 22-567)
T4 sequence (P17644 22-576): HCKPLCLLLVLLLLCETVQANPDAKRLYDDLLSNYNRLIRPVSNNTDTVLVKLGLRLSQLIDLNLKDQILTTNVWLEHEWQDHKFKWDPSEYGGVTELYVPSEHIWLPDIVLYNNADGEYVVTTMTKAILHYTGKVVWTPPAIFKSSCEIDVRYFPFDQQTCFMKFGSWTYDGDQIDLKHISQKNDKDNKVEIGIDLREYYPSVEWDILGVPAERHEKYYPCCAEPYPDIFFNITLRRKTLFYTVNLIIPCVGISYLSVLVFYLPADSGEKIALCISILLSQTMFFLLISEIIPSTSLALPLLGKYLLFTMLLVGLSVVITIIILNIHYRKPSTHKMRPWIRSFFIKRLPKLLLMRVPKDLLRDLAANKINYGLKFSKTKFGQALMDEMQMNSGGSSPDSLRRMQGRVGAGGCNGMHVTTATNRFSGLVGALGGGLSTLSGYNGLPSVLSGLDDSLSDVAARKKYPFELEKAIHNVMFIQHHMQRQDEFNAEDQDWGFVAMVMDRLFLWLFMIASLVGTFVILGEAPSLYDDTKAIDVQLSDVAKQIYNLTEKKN
T4 sequence (P04755 25-521): T1 sequence (P04755 25-521)
Briefly: cell-based. More on the design: species or system Xenopus laevis oocytes.

The target of test [5] is T4, Dα1/Dα2/Dβ1 nAChR. Briefly: two-electrode voltage clamp of Xenopus oocytes, agonist concentration-response. In kind it is cell-based.
In test [6] the target is T3, Dα1/Dα2/Dβ1/Dβ2 nAChR. The test is described as above. The format is cell-based.
The target of test [7] is T2, Dα1/Dβ1/Dβ2 nAChR. The test is described as above. In kind it is cell-based.
Test [8] addresses T1, Dα1/Dβ1 nAChR. The test is described as follows: cell-based. The arrangement: species or system Xenopus laevis oocytes.

As to `CN/C(=N\[N+](=O)[O-])NCc1cnc(Cl)s1` [clothianidin], the EC50 was 61.7 nM in test [1], 219 nM in test [2], 309 nM in test [3] and 2950 nM in test [4].
As to `O=[N+]([O-])NC1=NCCN1Cc1ccc(Cl)nc1` [imidacloprid], the EC50 in test [5] is 407 nM; in test [6], 120 nM; in test [7], 107 nM; in test [8] it was 174 nM.
On to `N#C/N=C1\SCCN1Cc1ccc(Cl)nc1` [thiacloprid], for which the EC50 was 234 nM in test [5], 70.8 nM in test [6], 18.6 nM in test [7] and 22.9 nM in test [1].

By EC50 is commonly meant the concentration at which the effect is half-maximal.
